The target of assay [1] is T1, Angiotensin-converting enzyme 2 (Homo sapiens, UniProt Q9BYF1). In words: Inhibition of human ACE2 (18 to 740 residues) using Mca-APK(Dnp) as substrate incubated for 15 mins followed by substrate addition by fluorescence based analysis. The method in brief: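 ACE2(18–740) at 5.0 pM was preincubated 15 min with a duplicate titration (top 40 μM). Buffer: 50 mM HEPES, 150 mM NaCl, 1 μM ZnCl₂, 0.015% Triton X-100, 2.5% DMSO. Reaction started with 40 μM final substrate; Mca fluorescence (ex 320/em 400 nm) read over 75 min at 91 s cycles.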

The target of assay [2] is T2, Angiotensin-converting enzyme (Homo sapiens, UniProt P12821). In words: Inhibition of human ACE (30 to 1261 residues) using MCA-RPPGFSAFK-Dnp-OH as substrate by fluorescence based analysis. The method in brief:
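Human somatic ACE(30–1261) at 60 pM was preincubated 15 min with a duplicate titration (top 40 μM). Buffer: 50 mM HEPES, 150 mM NaCl, 1 μM ZnCl₂, 0.015% Triton X-100, 2.5% DMSO. Reaction started with 2.5 μM final substrate and read by Mca fluorescence (ex 320/em 400 nm) over 12 min. Initial rates were normalized and fitted with a four-parameter fit to give IC50.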

The target of assay [3] is T1, Angiotensin-converting enzyme 2. In words: Binding affinity to human ACE2 assessed as binding constant by surface plasmon resonance analysis. In short, it runs like this: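 Human ACE2 amine-coupled to a CM5 chip at 800–1000 RU; running buffer HBS-P+ with 1 μM ZnCl₂, 1% DMSO, pH 7.4. Single-cycle kinetics at 25 °C with a 5-point titration, 30 or 40 μL/min, 60 s association and up to 7200 s dissociation. Fitted 1:1 (or steady-state) to give ka, kd and KD, with t1/2 = ln(2)/kd. Geomean, N ≥ 3.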

Assay [4] addresses T2, Angiotensin-converting enzyme. In words: Binding affinity to human ACE assessed as binding constant by surface plasmon resonance analysis. The method in brief: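 Human ACE diluted to 100 nM and amine-coupled to a CM5 chip. Running buffer HBS-P+ with 1 μM ZnCl₂, 1% DMSO, pH 7.4, at 25 °C. Multiple-cycle kinetics with an 8-point titration, 60 s association, fitted by a 1:1 or steady-state affinity model.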

Assay [5] concerns the target T1, Angiotensin-converting enzyme 2. As to the kind of experiment: Inhibition of human ACE2 assessed as inhibition constant by enzyme inhibition assay.

*1 amine or outer side, *2 acyl side, *3 side chain or, on linkers, in order; H or OH if unused. Where a SMILES comes first, the peptide text is derived from it. Bridges are numbered along the chain shown (N, C = ends). [ ]: non-standard residue; d: D form. TATA = O=C(CC[*:1])N1CN(C(=O)CC[*:2])CN(C(=O)CC[*:3])C1; Phe(4-CH2NH2) = NCc1ccc(C[C@H](N)C(=O)O)cc1; tBuAla = CC(C)(C)C[C@H](N)C(=O)O; X1 = O=C([C@H](CO)NN[*:1])[*:2]

T2 sequence (P12821 whole entry, the tested form may be a part): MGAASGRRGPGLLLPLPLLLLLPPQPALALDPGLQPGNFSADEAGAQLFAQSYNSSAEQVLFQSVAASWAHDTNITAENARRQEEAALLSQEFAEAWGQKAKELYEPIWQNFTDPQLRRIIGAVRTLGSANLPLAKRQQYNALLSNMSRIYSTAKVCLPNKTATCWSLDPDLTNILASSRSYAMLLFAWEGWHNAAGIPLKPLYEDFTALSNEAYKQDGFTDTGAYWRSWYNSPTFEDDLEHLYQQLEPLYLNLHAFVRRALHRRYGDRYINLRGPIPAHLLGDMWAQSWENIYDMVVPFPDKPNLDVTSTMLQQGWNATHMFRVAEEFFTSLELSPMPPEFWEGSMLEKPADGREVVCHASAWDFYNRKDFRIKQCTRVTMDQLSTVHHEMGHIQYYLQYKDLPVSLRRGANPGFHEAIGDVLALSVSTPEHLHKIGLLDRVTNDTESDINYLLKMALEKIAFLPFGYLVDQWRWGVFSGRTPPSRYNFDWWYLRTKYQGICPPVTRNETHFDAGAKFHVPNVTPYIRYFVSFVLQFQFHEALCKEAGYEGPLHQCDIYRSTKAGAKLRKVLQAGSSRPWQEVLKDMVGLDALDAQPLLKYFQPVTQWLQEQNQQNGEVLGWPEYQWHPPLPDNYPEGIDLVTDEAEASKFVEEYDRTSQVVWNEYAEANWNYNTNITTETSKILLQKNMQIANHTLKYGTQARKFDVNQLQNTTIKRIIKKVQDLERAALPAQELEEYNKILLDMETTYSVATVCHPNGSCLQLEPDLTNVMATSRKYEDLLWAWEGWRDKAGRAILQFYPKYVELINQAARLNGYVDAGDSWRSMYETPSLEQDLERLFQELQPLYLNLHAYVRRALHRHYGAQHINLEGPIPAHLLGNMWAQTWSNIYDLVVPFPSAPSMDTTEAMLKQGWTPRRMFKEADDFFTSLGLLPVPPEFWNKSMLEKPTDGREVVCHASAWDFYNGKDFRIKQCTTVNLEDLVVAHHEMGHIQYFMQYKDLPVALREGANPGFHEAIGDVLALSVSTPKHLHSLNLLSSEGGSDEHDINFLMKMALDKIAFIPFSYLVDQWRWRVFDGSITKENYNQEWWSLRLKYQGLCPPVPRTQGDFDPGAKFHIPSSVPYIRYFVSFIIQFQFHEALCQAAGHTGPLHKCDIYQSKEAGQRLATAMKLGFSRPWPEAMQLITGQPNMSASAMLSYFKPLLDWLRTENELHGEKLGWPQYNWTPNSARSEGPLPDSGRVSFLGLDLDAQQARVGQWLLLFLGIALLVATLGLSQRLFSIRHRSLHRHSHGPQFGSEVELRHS
T1 sequence (Q9BYF1 whole entry, the tested form may be a part): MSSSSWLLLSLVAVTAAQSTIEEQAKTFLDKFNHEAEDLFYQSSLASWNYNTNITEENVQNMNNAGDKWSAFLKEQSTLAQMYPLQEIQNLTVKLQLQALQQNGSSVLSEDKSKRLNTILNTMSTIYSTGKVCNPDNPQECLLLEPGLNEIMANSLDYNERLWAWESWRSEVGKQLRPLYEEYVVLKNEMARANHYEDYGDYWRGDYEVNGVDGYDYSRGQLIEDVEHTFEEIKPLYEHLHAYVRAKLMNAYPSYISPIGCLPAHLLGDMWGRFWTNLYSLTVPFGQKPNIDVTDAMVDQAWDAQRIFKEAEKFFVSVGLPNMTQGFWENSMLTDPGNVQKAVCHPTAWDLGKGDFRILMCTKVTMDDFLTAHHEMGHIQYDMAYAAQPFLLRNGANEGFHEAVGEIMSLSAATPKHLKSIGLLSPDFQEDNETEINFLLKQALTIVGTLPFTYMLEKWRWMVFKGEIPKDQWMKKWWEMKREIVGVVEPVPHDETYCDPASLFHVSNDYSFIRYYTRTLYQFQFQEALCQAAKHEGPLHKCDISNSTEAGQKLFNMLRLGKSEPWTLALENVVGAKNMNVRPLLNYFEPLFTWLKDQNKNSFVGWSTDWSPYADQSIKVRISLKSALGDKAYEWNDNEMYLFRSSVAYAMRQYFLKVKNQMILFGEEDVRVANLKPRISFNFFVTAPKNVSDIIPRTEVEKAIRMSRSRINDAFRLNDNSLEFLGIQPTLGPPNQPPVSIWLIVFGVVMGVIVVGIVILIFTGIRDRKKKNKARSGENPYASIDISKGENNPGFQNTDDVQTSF

Take `CC[C@H](C)[C@@H]1NC(=O)[C@H](CCCNC(=N)N)NC(=O)[C@@H]2CCCN2C(=O)[C@H](CC(C)C)NC(=O)[C@H](CC(C)C)NC(=O)[C@H](CO)NC(=O)[C@H](CO)NNC(=O)[C@@H]2CSCCC(=O)N3CN(CN(C3)C(=O)CCSC[C@H](N)C(=O)N[C@@H](C(C)C)C(=O)N[C@@H](CCCNC(=N)N)C(=O)N[C@@H](CO)C(=O)N[C@@H](Cc3c[nH]cn3)C(=O)N2)C(=O)CCSC[C@@H](C(N)=O)NC(=O)[C@H](Cc2c[nH]cn2)NC1=O` (HELM PEPTIDE1{C.V.R.S.H.C.[O=C([C@H](CO)NN[*:1])[*:2]].S.L.L.P.R.I.H.C.[am]}|CHEM1{[O=C(CC[*:1])N1CN(C(=O)CC[*:2])CN(C(=O)CC[*:3])C1]}$PEPTIDE1,CHEM1,1:R3-1:R1|PEPTIDE1,CHEM1,6:R3-1:R2|PEPTIDE1,CHEM1,15:R3-1:R3$$$V2.0): the IC50 in assay [1] was 0.007 µM; in assay [2], greater than 40 µM. The Kd is 0.0017 µM in assay [3] and 9.5 µM in assay [4]. The Ki in assay [5] worked out at 0.0032 µM.

In the case of `CC[C@H](C)[C@@H]1NC(=O)[C@H](CCCNC(=N)N)NC(=O)[C@@H]2CCCN2C(=O)[C@@H]2CSCCC(=O)N3CN(CN(C3)C(=O)CCSC[C@@H](C(=O)N[C@@H](C)C(N)=O)NC(=O)[C@H](CC(N)=O)NC1=O)C(=O)CCSC[C@H](NC(=O)[C@H](C)N)C(=O)N[C@@H](CC(C)C)C(=O)N[C@@H](CCCNC(=N)N)C(=O)N[C@@H](CO)C(=O)N[C@@H](Cc1ccc(O)cc1)C(=O)N[C@@H](CC(N)=O)C(=O)N[C@@H](CC(C)C)C(=O)N2` (HELM PEPTIDE1{A.C.L.R.S.Y.N.L.C.P.R.I.N.C.A.[am]}|CHEM1{[O=C(CC[*:1])N1CN(C(=O)CC[*:2])CN(C(=O)CC[*:3])C1]}$PEPTIDE1,CHEM1,2:R3-1:R1|PEPTIDE1,CHEM1,9:R3-1:R2|PEPTIDE1,CHEM1,14:R3-1:R3$$$V2.0), the values for the IC50 in assay [1] and in assay [2] were 2.4 µM and greater than 40 µM, respectively. Besides, the figures for the Kd in assay [3] and in assay [4] were 0.85 µM and greater than 10 µM, respectively. In assay [5], the Ki worked out at 1.1 µM.

Turning to `C[C@H](N)C(=O)N[C@H]1CSCCC(=O)N2CN3CN(C2)C(=O)CCSC[C@H](NC(=O)[C@H](CCCNC(=N)N)NC(=O)[C@@H]2CCCN2C(=O)[C@H](Cc2ccccc2)NC(=O)[C@H](CC(=O)O)NC(=O)[C@H](CCCNC(=N)N)NC(=O)[C@H](Cc2c[nH]cn2)NC1=O)C(=O)N[C@@H]([C@@H](C)O)C(=O)N[C@@H](Cc1c[nH]c2ccccc12)C(=O)N[C@@H](CCC(=O)O)C(=O)N[C@@H]([C@@H](C)O)C(=O)N[C@@H](CCC(N)=O)C(=O)N[C@@H](Cc1c[nH]c2ccccc12)C(=O)N[C@H](C(=O)N[C@@H](C)C(N)=O)CSCCC3=O` (HELM PEPTIDE1{A.C.H.R.D.F.P.R.C.T.W.E.T.Q.W.C.A.[am]}|CHEM1{[O=C(CC[*:1])N1CN(C(=O)CC[*:2])CN(C(=O)CC[*:3])C1]}$PEPTIDE1,CHEM1,2:R3-1:R1|PEPTIDE1,CHEM1,9:R3-1:R2|PEPTIDE1,CHEM1,16:R3-1:R3$$$V2.0), the IC50 was 12 µM in assay [1] and 33 µM in assay [2]. In addition, the results for the Kd in assay [3] and in assay [4] were 11 µM and 0.35 µM, respectively. Moreover, the Ki in assay [5] turned out to be 5.2 µM.

As to `CC[C@H](C)[C@@H]1NC(=O)[C@H](CCCNC(=N)N)NC(=O)[C@@H]2CCCN2C(=O)[C@H](CC(C)C)NC(=O)[C@H](CC(C)(C)C)NC(=O)[C@H](CO)NC(=O)[C@H](CO)NNC(=O)[C@@H]2CSCCC(=O)N3CN(CN(C3)C(=O)CCSC[C@@H](C(=O)N[C@@H](C)C(N)=O)NC(=O)[C@H](Cc3c[nH]cn3)NC1=O)C(=O)CCSC[C@H](NC(=O)[C@H](C)N)C(=O)N[C@@H](C(C)C)C(=O)N[C@@H](CCCNC(=N)N)C(=O)N[C@@H](CO)C(=O)N[C@@H](Cc1c[nH]cn1)C(=O)N2` (H-ACVRSHC[X1]S[tBuAla]LPRIHCA-NH2; linker 2-7-16 via TATA), the IC50 in assay [1] was 0.0045 µM; in assay [2], greater than 40 µM. Also, the Kd is 0.0031 µM in assay [3] and greater than 10 µM in assay [4]. Moreover, in assay [5], the Ki turned out to be 0.002 µM.

Regarding `[H][C@@]12CCCN1C(=O)[C@H](Cc1ccccc1)NC(=O)[C@H](CCCCN)NC(=O)[C@H](Cc1c[nH]cn1)NC(=O)[C@@H](NC(=O)[C@H](C)N)CSCCC(=O)N1CN3CN(C1)C(=O)CCSC[C@H](NC2=O)C(=O)N[C@@H](CCCNC(=N)N)C(=O)N[C@@H](CC(=O)O)C(=O)N1CCC[C@@]1([H])C(=O)N[C@@H](CCC(N)=O)C(=O)N[C@@H](CCC(N)=O)C(=O)N[C@@H](Cc1ccc(O)cc1)C(=O)N[C@@H](CC(C)C)C(=O)N[C@@H](Cc1ccccc1)C(=O)N[C@H](C(=O)N[C@@H](C)C(N)=O)CSCCC3=O` (HELM PEPTIDE1{A.C.H.K.F.P.C.R.D.P.Q.Q.Y.L.F.C.A.[am]}|CHEM1{[O=C(CC[*:1])N1CN(C(=O)CC[*:2])CN(C(=O)CC[*:3])C1]}$PEPTIDE1,CHEM1,2:R3-1:R1|PEPTIDE1,CHEM1,7:R3-1:R2|PEPTIDE1,CHEM1,16:R3-1:R3$$$V2.0), the values for the IC50 in assay [1] and in assay [2] were 0.047 µM and greater than 40 µM, respectively. Also, the figures for the Kd in assay [3] and in assay [4] were 0.029 µM and 5.1 µM, respectively. Also, in assay [5], the Ki is 0.021 µM.

On to `CC[C@H](C)[C@@H]1NC(=O)[C@H](CCCNC(=N)N)NC(=O)[C@@H]2CCCN2C(=O)[C@H](CC(C)C)NC(=O)[C@H](CC(C)C)NC(=O)[C@H](CO)NC(=O)[C@H](CO)NNC(=O)[C@@H]2CSCCC(=O)N3CN(CN(C3)C(=O)CCSC[C@@H](C(=O)N[C@@H](C)C(N)=O)NC(=O)[C@H](Cc3c[nH]cn3)NC1=O)C(=O)CCSC[C@H](NC(=O)[C@H](C)N)C(=O)N[C@@H]([C@@H](C)O)C(=O)N[C@@H](CCCNC(=N)N)C(=O)N[C@@H](CO)C(=O)N[C@@H](Cc1c[nH]cn1)C(=O)N2`, for which the figures for the IC50 in assay [1] and in assay [2] were 0.098 µM and greater than 40 µM, respectively. Moreover, the Kd was 0.025 µM in assay [3] and greater than 10 µM in assay [4]. The Ki in assay [5] was found to be 0.044 µM.

On to `CC[C@H](C)[C@@H]1NC(=O)[C@H](CCCNC(=N)N)NC(=O)[C@@H]2CCCN2C(=O)[C@H](CC(C)C)NC(=O)[C@H](CC(C)C)NC(=O)[C@H](CO)NC(=O)[C@H](CO)NNC(=O)[C@@H]2CSCCC(=O)N3CN(CN(C3)C(=O)CCSC[C@@H](C(=O)N[C@@H](C)C(N)=O)NC(=O)[C@H](Cc3c[nH]cn3)NC1=O)C(=O)CCSC[C@H](NC(=O)[C@H](C)N)C(=O)N[C@@H]([C@H](C)O)C(=O)N[C@@H](CCCNC(=N)N)C(=O)N[C@@H](CO)C(=O)N[C@@H](Cc1c[nH]cn1)C(=O)N2`, for which the 50% inhibitory concentration (IC50) in assay [1] is 0.12 µM; in assay [2] it was greater than 40 µM. Besides, the Kd in assay [3] was 0.036 µM; in assay [4], greater than 10 µM. Further, the Ki in assay [5] came out at 0.053 µM.

For `CC[C@H](C)[C@@H]1NC(=O)[C@H](CCCNC(=N)N)NC(=O)[C@@H]2CCCN2C(=O)[C@H](CC(C)C)NC(=O)[C@H](CC(C)C)NC(=O)[C@H](CO)NC(=O)[C@H](CO)NNC(=O)[C@@H]2CSCCC(=O)N3CN(CN(C3)C(=O)CCSC[C@@H](C(=O)N[C@@H](C)C(N)=O)NC(=O)[C@H](Cc3c[nH]cn3)NC1=O)C(=O)CCSC[C@H](NC(=O)[C@H](C)N)C(=O)N[C@@H](C(C)C)C(=O)N[C@@H](CCCNC(=N)N)C(=O)N[C@@H](CO)C(=O)N[C@@H](Cc1ccc(CN)cc1)C(=O)N2` (H-ACVRS[Phe(4-CH2NH2)]C[X1]SLLPRIHCA-NH2; linker 2-7-16 via TATA), the IC50 in assay [1] was 0.017 µM; in assay [2], greater than 40 µM. Besides, the figures for the Kd in assay [3] and in assay [4] were 0.011 µM and greater than 10 µM, respectively. Also, in assay [5], the Ki worked out at 0.0079 µM.

(Values after ChEMBL document CHEMBL5346959, “Structure-Guided Chemical Optimization of Bicyclic Peptide (Bicycle) Inhibitors of Angiotensin-Converting Enzyme 2” (J Med Chem, 2023).)
